Test results as given in PubChem BioAssay AID652204 (Vanderbilt Specialized Chemistry Center, 2013).
Active and inactive are the calls of the source. The rule behind the calls is not given here.

Target: Metabotropic glutamate receptor 4 (Rattus norvegicus) (UniProt P31423)
Assay: mGlu4 modulation of glutamate calcium response, selectivity assay for mGlu5 silent allosteric modulator project, cell-based, rat, CHO, Gqi5, Fluo4 calcium (AID 652204)
Conditions: CHO rmGlu4/Gqi5, Fluo4 calcium mobilization, glutamate CRC
In short: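 Test system: CHO cells expressing rat mGlu4 together with Gqi5; Medium: HBSS buffer with probenecid 2.5 mM, HEPES 20 mM, pH 7.4; Also added: glutamate 9-point series up to 1 mM; Dosing: 10 µM compound, 1% DMSO; Times: 37 °C 60-min dye-loading, compound 20 s, glutamate 80 s; Detection: Fluo4 calcium-dye fluorescence.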

Metabotropic glutamate receptor 4 (Rattus norvegicus), sequence (P31423 whole entry, looked up): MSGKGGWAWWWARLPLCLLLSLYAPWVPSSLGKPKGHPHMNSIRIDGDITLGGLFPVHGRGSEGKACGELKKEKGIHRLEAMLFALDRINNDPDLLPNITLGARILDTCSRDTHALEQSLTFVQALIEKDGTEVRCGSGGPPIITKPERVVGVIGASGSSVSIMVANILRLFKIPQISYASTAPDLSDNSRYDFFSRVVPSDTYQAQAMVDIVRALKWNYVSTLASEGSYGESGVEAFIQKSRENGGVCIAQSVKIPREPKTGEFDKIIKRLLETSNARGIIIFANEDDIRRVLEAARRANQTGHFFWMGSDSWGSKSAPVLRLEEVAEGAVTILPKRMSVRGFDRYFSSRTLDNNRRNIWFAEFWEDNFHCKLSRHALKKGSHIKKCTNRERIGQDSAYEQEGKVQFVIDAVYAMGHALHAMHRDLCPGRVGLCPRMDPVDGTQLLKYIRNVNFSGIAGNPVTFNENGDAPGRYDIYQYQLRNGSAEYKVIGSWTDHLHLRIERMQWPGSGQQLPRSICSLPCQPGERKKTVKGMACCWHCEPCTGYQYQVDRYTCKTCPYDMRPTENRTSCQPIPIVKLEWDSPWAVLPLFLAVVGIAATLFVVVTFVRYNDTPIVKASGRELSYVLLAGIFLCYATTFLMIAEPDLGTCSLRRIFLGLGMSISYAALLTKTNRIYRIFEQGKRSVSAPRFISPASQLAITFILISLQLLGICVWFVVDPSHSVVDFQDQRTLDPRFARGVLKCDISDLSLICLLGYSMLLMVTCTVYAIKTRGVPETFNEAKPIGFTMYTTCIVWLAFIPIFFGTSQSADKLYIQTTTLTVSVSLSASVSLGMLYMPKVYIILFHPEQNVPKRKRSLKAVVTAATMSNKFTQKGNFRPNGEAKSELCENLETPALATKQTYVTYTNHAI

O=C(c1ccc(C#Cc2cccc(F)c2)cn1)N1CC2CC2C1 (configuration not stated)
glutamate EC50 in presence of 10 uM compound: inactive | fold shift (measured here: glutamate EC50 fold shift, at 10 µM): 1.23
